Data set [1] in a line: Population pharmacokinetic model. It is filed as in vivo, human. The essentials:
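Patients dosed orally three or four times weekly; 28-day cycles of 3 weeks dosing then 7 days off. Plasma sampled pre-dose to 24 h on day 1, 5 and/or 19 (882 concentrations). FOCE-I estimation; lag-time and transit absorption models tested; exponential IIV; additive residual error on log data. Median-normalized power covariate models; forward P<0.05, backward P 0.01; bootstrap evaluation.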

The conditions of data set [2]: cited from earlier work.
For data set [3] the following is noted: cited from earlier work. This is another data set of the same source.
The conditions of data set [4]: mouse plasma; cited from earlier work.
The test system of data set [5] is patients with hematologic and solid tumor malignancies. The note with it: cited from earlier work.
Where [6] appears, read: oral flat dose, preliminary phase 1 data.

Results on one compound are retold here after paper PMC8599380 (European Journal of Drug Metabolism and Pharmacokinetics, 2021).

Like-named read-outs stand apart in the source and are kept apart here.

Regarding `CC(C)[C@H](C(=O)Nc1ccc(C(=O)NO)cc1)c1ccccc1` [REC-2282], in data set [1] (55 patients, 20 mg to 80 mg), the “variability in dose-normalized AUC” value came out at 24.1% and the “variability in dose-normalized Cmax” value amounted to 29.6%. In data set [1] (flat doses 20 mg to 80 mg), the “dose proportionality of pharmacokinetics” value is on record as “dose-proportional”. Further, in data set [2] (mice, preclinical, ref unpublished data), the oral bioavailability is 26%. For the same compound, in data set [2] (mouse urine), the “dose recovered in urine” value is on record as 1.4%. In data set [3] (rat urine), the “dose recovered in urine” value is reported as 5%. The oral bioavailability in data set [3] (rats, preclinical, ref unpublished data) is 100%. In addition, the “bound to plasma proteins” value in data set [4] was 96%. In data set [5] (27 patients enrolled), the clinical response entry is reported as “minimal response to progressive disease” and the “most common adverse event” value is given as “dose-dependent cytopenias”. In addition, the observed dose-limiting toxicities result in data set [5] was “grade 4 thrombocytopenia, febrile neutropenia and grade 3 neutropenia with infection and grade 4 psychosis”. In data set [5] (setting [6]), the “coefficient of variation (CV) in apparent oral clearance among dose levels” value was 36 to 76% and the “coefficient of variation (CV) in peak concentrations among dose levels” value is 24–66%. The median progression-free survival in data set [5] (patients with NF2 and meningiomas) is recorded as 9.1 months. Further, the median progression-free survival in data set [5] (solid tumors) is 3.6 months.
